Screens deposited in PubChem BioAssay by several laboratories.
Lipid droplet – modulators of hepatic lipid droplet formation. inhibition, % at 6.5 µM. AID 1656. AML12 mouse hepatocytes, oleate lipid droplets, BODIPY imaging. actives 0.4% (n = 240,000);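 active = lipid droplet intensity inhibited by at least 50%, with more than 500 cells counted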
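Assay system: AML12 mouse liver cells | Compound dosing: One dose, 6.5 µM compound | Read-out basis: Droplet intensity reduction, % inhibition | Measured by: Fluorescence imaging, 20x objective, two fields per well | Schedule: Overnight treatment with compound plus oleate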
MrgX1 antagonist – blocks BAM8-22 activation of human MrgX1 receptor; Q96LB2; MRGX1-HEK293 calcium flux, Fluo-4, BAM8-22 antagonism; hits give low values; B-score at 10 µM; actives 1.3% (n = 310,000); AID 588676;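 active = calcium-response B-score plate-corrected more than 3 library SD below zero, starting fluorescence within 5 deviations, no agonist response on first addition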;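 note: peak minus trough fluorescence over baseline after final BAM8-22 challenge near maximal dose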
Target sequence (Q96LB2 whole entry, looked up): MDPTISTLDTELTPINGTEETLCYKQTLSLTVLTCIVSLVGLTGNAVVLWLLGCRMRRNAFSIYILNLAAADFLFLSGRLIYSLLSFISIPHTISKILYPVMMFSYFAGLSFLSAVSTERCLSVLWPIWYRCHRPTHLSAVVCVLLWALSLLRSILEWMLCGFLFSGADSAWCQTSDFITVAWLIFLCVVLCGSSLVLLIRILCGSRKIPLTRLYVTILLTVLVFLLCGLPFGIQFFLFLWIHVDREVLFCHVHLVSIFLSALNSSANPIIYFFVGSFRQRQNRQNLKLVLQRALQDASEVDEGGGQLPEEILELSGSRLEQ
RGS4 act – RGS4 potentiation or activation; HEK293 M3R/inducible RGS4, carbachol calcium flux Fluo4; hits give low values; B-score at 10 µM; actives 0.92% (n = 310,000); AID 463111;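 active = B-score of the integrated calcium signal more than 4 SD below the library mean, with starting fluorescence not abnormally high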;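 note: negative B-score means reduced calcium response which marks RGS4 activation or potentiation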
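test system = HEK293 cells with stable M3R and inducible RGS4 | schedule = recording 10 s baseline at 1 Hz, 100 s post-agonist | technique = Fluo4-AM (2 µM) calcium-flux fluorescence, kinetic read | measure = Agonist-evoked peak-minus-minimum fluorescence over baseline, integrated ratio, B score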
MrgX1 PAM – allosterically activates human MrgX1 receptor signaling; Q96LB2; MrgX1-HEK293, Fluo-4 calcium flux, FDSS; hits give high values; B-score at 10 µM; actives 0.63% (n = 310,000);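 active = plate-corrected calcium response at least 3 library SD above typical, normal starting fluorescence, not activating the receptor alone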;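 note: compound read alongside a low EC10 to EC30 dose of BAM8-22 agonist; peak minus trough fluorescence over baseline measured at the second addition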
RGS4 block – human RGS4 inhibition | B-score at 10 µM | actives 0.45% (n = 310,000) | HEK293 M3R/RGS4 inducible, Fluo-4 calcium flux; hits give high values; triggered by carbachol at its EC20 | P49798 | AID 463165;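 active = B-score, a plate-corrected calcium signal, over three deviations above library mean, with baseline fluorescence within five deviations of library mean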;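 note: RGS4 expression induced by doxycycline in cells with stable M3 receptor; B-score is computed from the integrated fluorescence ratio over baseline after carbachol; higher B-score means a larger calcium signal and so more RGS4 inhibition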
Target sequence (P49798 whole entry, looked up): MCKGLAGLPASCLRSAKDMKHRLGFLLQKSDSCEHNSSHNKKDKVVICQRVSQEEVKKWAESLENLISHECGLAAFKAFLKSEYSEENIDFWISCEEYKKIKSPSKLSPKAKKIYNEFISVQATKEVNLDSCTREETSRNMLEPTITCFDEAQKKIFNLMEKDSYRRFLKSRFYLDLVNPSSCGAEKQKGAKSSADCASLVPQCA
MrgX1 ag – human MrgX1 receptor agonism, primary screen | MrgX1-HEK293 cells, Fluo-4 calcium fluorescence, agonist mode; hits give high values | actives 0.44% (n = 310,000) | B-score at 10 µM | Q96LB2;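 active = calcium response B-score plate-corrected fluorescence ratio at least 3 library SD, with starting fluorescence B-score inside 5 SD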
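times = overnight plating, then 30 min 37 °C plus 30 min room-temperature dye loading | assay system = stable human MrgX1 HEK293 cell line | input = fifteen thousand cells per well | signal = kinetic calcium dye fluorescence, Fluo-4 NW | dosing = compound delivered in addition one of three | read-out = B-scored fluorescence response ratio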
Numbers without * were called inactive; i = inactive; . = no result shown. Sampled rows, rich in hits. Any-hit rate of the full collection: about 3.8%.

SMILES | Lipid droplet | MrgX1 antagonist | RGS4 act | MrgX1 PAM | RGS4 block | MrgX1 ag
O=C1c2ccccc2C(=O)C1c1ccc(Cl)cc1 | 11 | -6.5* | i | i | i | i
Cc1nc(-c2ccc(NC(=O)c3ccccc3Br)cc2)cs1 | -6 | i | i | i | i | i
O=C(Cc1cccs1)Nc1ccc(-c2nnn(CC(=O)N3CCOCC3)n2)cc1 | . | -6.4* | i | i | i | i
CN1CCc2c(sc3c2C(=O)NC(c2ccco2)N3)C1 (configuration not stated) | . | i | i | i | i | 27*
Cc1cccn2c(=O)c(/C=C(\C#N)C(=O)NCc3ccccc3)c(N3CCC(C(N)=O)CC3)nc12 | 21 | i | i | i | i | i
CCn1c(SCC(=O)Nc2cc(C)on2)nnc1-c1c[nH]c2ccccc12 | 3 | i | i | i | i | i
Cc1cccc(C(=O)NCC(=O)NC2CCC(C)CC2)c1 (configuration not stated) | . | i | i | i | i | i
O=C(CCc1ccc(Oc2cc([N+](=O)[O-])cc([N+](=O)[O-])c2)cc1)N1CCCCCC1 | 0 | i | -10* | i | i | i
Cc1nc2ccccc2cc1OCc1ccc(Cl)cc1 | 0 | i | i | i | i | i
Cn1c(=O)c([N+](=O)[O-])c(-n2cnc3ccccc32)c2ccccc21 | 14 | i | i | i | i | 27*
CCCCOc1ccc(C(=O)NCc2ccccn2)cc1 | -14 | i | i | i | i | i
S=C(Nc1cccc(Cl)c1)Nc1ccccc1Oc1ccccc1 | . | -5.8* | i | i | i | i
O=C(CSCc1ccccc1)Nc1ccc2c(c1)OCO2 | -5 | i | i | i | i | i
O=C(O)/C=C/c1ccc(OCc2cccc(F)c2)cc1 | 27 | -5.4* | i | i | i | i
CCN1CCN(C2=C(NS(=O)(=O)c3ccc(C)cc3)C(=O)c3ccccc3C2=O)CC1 | -15 | i | i | i | i | i
COc1ccc(OC)c(NC(=O)CN2CCC(NC(=O)c3ccccc3C)CC2)c1 | 8 | i | i | i | i | i
COCCCNC(=O)CCC(=O)NNc1nc2ccccc2c2nc(C)nn12 | -7 | i | i | i | i | i
COc1ccccc1-n1c(C)nnc1SCC(=O)Nc1cccc(C(C)=O)c1 | -16 | i | i | i | i | i
COc1cc(OC)c(C2N(C)c3ccccc3N2C)cc1OC | -3 | i | i | i | i | i
C=CCc1cccc2cc(C(=O)Nc3ccc(CC(=O)O)cc3)c(=O)oc12 | 16 | i | i | i | i | i
CC1=Nc2ccccc2/C1=C/c1sc(=N)n(-c2nccs2)c1O | . | i | i | i | i | 46*
CCCC(C)NC(=O)c1cc(C(=O)OC)cc([N+](=O)[O-])c1 (configuration not stated) | 4 | -5.2* | i | i | i | i
Cn1c(C(=O)OC(C(=O)NCc2ccco2)c2ccncc2)cc2sccc21 (configuration not stated) | 3 | -4.7* | i | i | i | i
O=C(COC(=O)c1n[nH]c2ccccc12)c1cccc(Br)c1 | -2 | -5.4* | i | i | i | i
COc1cc(N2C(=O)C=CC2=O)c(OC)cc1Cl | 8 | i | -7.1* | i | i | i
SMILES | Lipid droplet | MrgX1 antagonist | RGS4 act | MrgX1 PAM | RGS4 block | MrgX1 ag
O=C(/C=C/c1cccc(Br)c1)c1ccc2c(c1)OCO2 | -10 | i | i | 8.3* | i | i
O=S(=O)(/N=C(/Nc1ccccn1)c1ccc(Cl)cc1)c1ccc(Cl)cc1 | 2 | i | i | i | i | i
COc1cc(CNn2cn[nH]c2=S)cc(Cl)c1OCc1ccccc1 | . | i | i | i | i | i
O=C(O)CCN1C(=O)c2ccc(Oc3ccc([N+](=O)[O-])cc3)cc2C1=O | 2 | i | i | i | i | i
Cc1nc2sc(C(c3ccco3)N3CCN(C(c4ccccc4)c4ccccc4)CC3)c(O)n2n1 (configuration not stated) | 11 | i | i | i | i | i
Cn1ncc2c(N3CCN(c4ccccc4F)CC3)ncnc21 | -3 | i | i | i | i | i
Cc1ccccc1OCC(=O)Nc1ccccc1N1CCCCC1 | . | i | i | i | i | i
Cc1ccc(NC(=O)Nc2cccc([N+](=O)[O-])c2)cc1F | 6 | -6.1* | i | i | i | i
CCOc1cc(/C=C2\SC(=S)N(NC(=O)c3cccnc3)C2=O)ccc1O | 1 | -5.9* | i | i | i | i
COc1cccc(-c2nn(-c3ccccc3)cc2C(=O)O)c1 | . | i | i | i | i | i
O=C(N/N=C/c1ccc(O)cc1)c1ccc(COc2cc(Cl)ccc2Cl)o1 | . | -5.2* | i | i | i | i
CCOP(=O)(OCC)C(NC(=O)Nc1ccc(C)c(Cl)c1)c1ccccc1 (configuration not stated) | 6 | -7.8* | i | i | i | i
COc1cc(C(C(=O)NC2CCCCC2)N(Cc2cccs2)C(=O)Cc2c[nH]c3ccccc23)cc(OC)c1OC (configuration not stated) | . | i | i | i | i | i
O=c1c(-c2ccccc2)c(-c2ccccc2)oc2cc(O)cc(O)c12 | . | i | i | i | i | i
O=C(CCn1c(=O)oc2ccccc21)Nc1ccc2c(c1)OCCO2 | 6 | i | i | i | i | i
Cc1cc(OC(=O)c2ccccc2Br)cc(=O)n1C | . | i | i | 10* | i | i
O/N=C\c1ccccc1Oc1ccc(F)cc1 | -5 | i | i | i | i | i
CCCCCC(O)(CCN1CCCCC1)c1ccc(OCC)cc1 (configuration not stated) | -26 | i | -8.8* | i | i | i
COc1cc(NC(=S)N2CCN(S(=O)(=O)c3ccccc3)CC2)cc(OC)c1 | -6 | i | i | i | i | i
